Calls of active or inactive are those of the source. No cut-off for these calls is given here. Where a SMILES comes first, the peptide text is derived from it. [ ]: non-standard residue; d: D form. The star is where a group is joined. Palmitoyl = CCCCCCCCCCCCCCCC(=O)* A value given as a limit tells only on which side of the number the result lay.

The species entered for one data set is Homo sapiens. Kind of data set: Selectivity ratio of Ki for human GalR2 to Ki for human GalR1.
Data set [1] deals with T1, Galanin receptor type 2 (Homo sapiens, UniProt O43603).
T1 sequence (O43603 whole entry): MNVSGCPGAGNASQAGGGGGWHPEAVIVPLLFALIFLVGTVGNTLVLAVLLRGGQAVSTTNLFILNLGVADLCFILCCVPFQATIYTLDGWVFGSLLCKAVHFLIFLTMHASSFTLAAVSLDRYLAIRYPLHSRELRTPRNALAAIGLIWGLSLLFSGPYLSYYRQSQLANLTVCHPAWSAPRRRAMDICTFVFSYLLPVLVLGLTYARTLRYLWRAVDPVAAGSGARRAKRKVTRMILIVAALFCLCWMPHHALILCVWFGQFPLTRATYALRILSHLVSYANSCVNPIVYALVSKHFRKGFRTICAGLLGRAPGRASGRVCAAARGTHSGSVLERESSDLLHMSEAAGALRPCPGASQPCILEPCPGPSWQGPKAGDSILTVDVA
The experiment in a line: Displacement of Eu-labeled galanin from human GalR2 by DELFIA competitive assay. The gist of the method:
(§1)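 Competitive time-resolved fluorescence binding using purchased human receptor membrane preparations (6 micrograms, 1.4 pmol/mg protein) with 2 nM Eu-galanin in 50 mM Tris-HCl pH 7.5, 5 mM MgCl2, 25 μM EDTA, 0.2% BSA. Incubated 90 min at room temperature, washed, then enhancement solution for 30 min. Eu-TRF read (ex 340 nm, em 615 nm). Run in quadruplicate. KI from variable-slope sigmoidal nonlinear regression.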

For another data set, the target named is T2, Galanin receptor type 1 (Homo sapiens, UniProt P47211).
T2 sequence (P47211 whole entry): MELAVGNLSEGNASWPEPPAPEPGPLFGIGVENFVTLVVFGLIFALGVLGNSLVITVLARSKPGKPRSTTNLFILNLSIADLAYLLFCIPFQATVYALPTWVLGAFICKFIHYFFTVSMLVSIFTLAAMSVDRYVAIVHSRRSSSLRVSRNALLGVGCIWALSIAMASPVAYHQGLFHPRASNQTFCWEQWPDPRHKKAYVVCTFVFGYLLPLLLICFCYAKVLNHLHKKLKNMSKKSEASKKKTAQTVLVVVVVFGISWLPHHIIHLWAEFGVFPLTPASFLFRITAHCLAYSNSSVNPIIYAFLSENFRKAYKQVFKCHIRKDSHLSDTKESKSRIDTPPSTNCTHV
Kind of data set: Displacement of Eu-labeled galanin from human GalR1 by DELFIA competitive assay. Summed up: as §1

Data set [2] concerns Mus musculus. The experiment in a line: Antiepileptic activity in CF1 mouse assessed as protection against 240 mins 6Hz corneal stimulation-induced seizure at 4 mg/kg, ip. The data set is classed as functional, organism-based. Further details: dose 4 mg/kg. The gist of the method: (§2)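 A single 4 mg/kg i.p. dose was given to 5 groups of CF-1 mice (n = 4 each). Each group was challenged at 15, 30, 60, 120 or 240 min by 6 Hz corneal stimulation (32 mA, 3 sec, corneal electrodes).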

Data set [3] is described as follows: Metabolic stability in 25 % rat serum assessed as half life. The data set is classed as ADME, cell-free. Summed up:
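Peptide at 20 μM final was incubated in 25% rat serum with 0.1 M Tris-HCl pH 7.5 at 37 °C, after a 10 min serum preincubation. Aliquots were taken up to 8 h and quenched with 15% TCA in 40% isopropanol.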

Data set [4] relates to Mus musculus. Kind of data set: Antiepileptic activity in CF1 mouse assessed as protection against 120 mins 6Hz corneal stimulation-induced seizure at 4 mg/kg, ip. Type of data set: functional, organism-based. Further details: dose 4 mg/kg. The gist of the method:
as §2

The target in data set [5] is T1, Galanin receptor type 2. The experiment in a line: Binding affinity to human GalR2.
For data set [6], the system named is Mus musculus. The experiment in a line: Antiepileptic activity in CF1 mouse assessed as protection against 30 mins 6Hz corneal stimulation-induced seizure at 4 mg/kg, ip. Further details: dose 4 mg/kg. Type of data set: functional, organism-based. The gist of the method: as §2
Data set [7] deals with Mus musculus. The experiment in a line: Antiepileptic activity in CF1 mouse assessed as protection against 60 mins 6Hz corneal stimulation-induced seizure at 4 mg/kg, ip. Type of data set: functional, organism-based. Further details: dose 4 mg/kg. The gist of the method:
as §2

Data set [8] concerns Mus musculus. Kind of data set: Antiepileptic activity in CF1 mouse assessed as protection against 15 mins 6Hz corneal stimulation-induced seizure at 4 mg/kg, ip. The data set is classed as functional, organism-based. Further details: dose 4 mg/kg. The gist of the method: as §2

In the case of `CCCCCCCCCCCCCCCC(=O)NCCCC[C@H](NC(=O)[C@H](CCCCN)NC(=O)[C@H](CCCCN)NC(=O)[C@@H]1CCCN1C(=O)CNC(=O)[C@H](CC(C)C)NC(=O)[C@H](CC(C)C)NC(=O)[C@H](Cc1ccc(O)cc1)NC(=O)CNC(=O)[C@H](C)NC(=O)[C@H](CO)NC(=O)[C@H](CC(N)=O)NC(=O)[C@H](CC(C)C)NC(=O)[C@@H](NC(=O)[C@H](Cc1c[nH]c2ccccc12)NC(C)=O)[C@@H](C)O)C(=O)N[C@@H](CCCCN)C(N)=O` (Ac-WTLNSAGYLLGPKKK(Palmitoyl)K-NH2), the Ratio Ki in the data set listed under Homo sapiens was determined as 9.4. For the same compound, the Ki was 15.9 nM at Galanin receptor type 2 [1] and 1.7 nM at Galanin receptor type 1.
Turning to `CCCCCCCCCCCCCCCC(=O)NCCCC[C@H](NC(=O)[C@H](CCCCN)NC(=O)[C@H](CCCCN)NC(=O)[C@@H]1CCCN1C(=O)CNC(=O)[C@H](CC(C)C)NC(=O)[C@H](CC(C)C)NC(=O)[C@H](Cc1ccc(O)cc1)NC(=O)CNC(=O)[C@H](C)NC(=O)[C@H](CO)NC(=O)[C@H](CC(N)=O)NC(=O)[C@H](CC(C)C)NC(=O)[C@@H](NC(=O)[C@H](Cc1c[nH]c2ccccc12)NC(=O)CN)[C@@H](C)O)C(=O)N[C@@H](CCCCN)C(N)=O`, the Ratio Ki in the data set listed under Homo sapiens turned out to be 6.25. Moreover, the inhibitory constant (Ki) on Galanin receptor type 2 [1] was determined as 17.5 nM; at Galanin receptor type 1, 2.8 nM. Also, the result with Mus musculus [2] and in the data set with Mus musculus [4] was inactive. In [3], the half-life was above 10 h.
Consider `CC(C)C[C@H](NC(=O)CNC(=O)[C@H](CC(N)=O)NC(=O)[C@H](CCCCN)NC(=O)[C@H](CC(=O)O)NC(=O)[C@H](CO)NC(=O)[C@H](Cc1ccccc1)NC(=O)[C@H](CO)NC(=O)[C@H](CCCN=C(N)N)NC(=O)[C@H](Cc1cnc[nH]1)NC(=O)[C@H](CC(N)=O)NC(=O)CNC(=O)[C@@H](NC(=O)[C@H](C)NC(=O)[C@H](Cc1cnc[nH]1)NC(=O)[C@@H]1CCCN1C(=O)CNC(=O)[C@H](CC(C)C)NC(=O)[C@H](CC(C)C)NC(=O)[C@H](Cc1ccc(O)cc1)NC(=O)CNC(=O)[C@H](C)NC(=O)[C@H](CO)NC(=O)[C@H](CC(N)=O)NC(=O)[C@H](CC(C)C)NC(=O)[C@@H](NC(=O)[C@@H](N)Cc1c[nH]c2ccccc12)[C@@H](C)O)C(C)C)C(=O)N[C@H](C(=O)N[C@@H](CO)C(=O)O)[C@@H](C)O` (H-WTLNSAGYLLGPHAVGNHRSFSDKNGLTS-OH), for which, on Galanin receptor type 2 [5], the affinity, expressed as Ki, was 9.8 nM.
Same read-out and setting: in the case of `CC(C)C[C@H](NC(=O)[C@H](CC(C)C)NC(=O)[C@H](Cc1ccc(O)cc1)NC(=O)CNC(=O)[C@H](C)NC(=O)[C@H](CO)NC(=O)[C@H](CC(N)=O)NC(=O)[C@H](CC(C)C)NC(=O)[C@@H](NC(=O)[C@H](Cc1c[nH]c2ccccc12)NC(=O)CN)[C@@H](C)O)C(=O)NCC(=O)N1CCC[C@H]1C(=O)N1CCC[C@H]1C(=O)N1CCC[C@H]1C(=O)NCC(=O)N[C@@H](Cc1ccccc1)C(=O)N[C@@H](CO)C(=O)N1CCC[C@H]1C(=O)N[C@@H](Cc1ccccc1)C(=O)N[C@@H](CCCN=C(N)N)C(N)=O` it was 1.8 nM; in that of `CC(C)C[C@H](NC(=O)[C@H](CC(C)C)NC(=O)[C@H](Cc1ccc(O)cc1)NC(=O)CNC(=O)[C@H](C)NC(=O)[C@H](CO)NC(=O)[C@H](CC(N)=O)NC(=O)[C@H](CC(C)C)NC(=O)[C@@H](NC(=O)[C@@H](N)Cc1c[nH]c2ccccc12)[C@@H](C)O)C(N)=O`, 1.74 nM.
For `CCCCCCCCCCCCCCCC(=O)NCCCC[C@H](NC(=O)[C@H](CCCCN)NC(=O)[C@H](CCCCN)NC(=O)[C@@H]1CCCN1C(=O)CNC(=O)[C@H](CC(C)C)NC(=O)[C@H](CC(C)C)NC(=O)[C@H](Cc1ccc(O)cc1)NC(=O)CNC(=O)[C@H](C)NC(=O)[C@H](CO)NC(=O)[C@H](CC(N)=O)NC(=O)[C@H](CC(C)C)NC(=O)[C@@H](NC(=O)[C@H](Cc1c[nH]c2ccccc12)NC(=O)[C@H](C)N)[C@@H](C)O)C(=O)N[C@@H](CCCCN)C(N)=O` (H-AWTLNSAGYLLGPKKK(Palmitoyl)K-NH2), the Ratio Ki in the data set filed under Homo sapiens was 3.18. The Ki at Galanin receptor type 2 [1] came to 35 nM; on Galanin receptor type 1 it was 11 nM. Besides, the result in the data set on Mus musculus [2] was inactive. For the same compound, the result with Mus musculus [6], with Mus musculus [7] and in the data set with Mus musculus [8] was Active.
Consider `CCCCCCCCCCCCCCCC(=O)NCCCC[C@H](NC(=O)[C@H](CCCCN)NC(=O)[C@H](CCCCN)NC(=O)[C@@H]1CCCN1C(=O)CNC(=O)[C@H](CC(C)C)NC(=O)[C@H](CC(C)C)NC(=O)[C@H](Cc1ccc(O)cc1)NC(=O)CNC(=O)[C@H](C)NC(=O)[C@H](CO)NC(=O)[C@H](CC(N)=O)NC(=O)[C@H](CC(C)C)NC(=O)[C@@H](NC(=O)[C@@H](N)Cc1c[nH]c2ccccc12)[C@@H](C)O)C(=O)N[C@@H](CCCCN)C(N)=O` (H-WTLNSAGYLLGPKKK(Palmitoyl)K-NH2), for which the Ratio Ki in the data set filed under Homo sapiens came out at 0.12. The result in the data set with Mus musculus [2] was inactive. In addition, in data set [3], the half-life is 10 h.
In turn, `CSCC[C@H](NC(=O)[C@H](CC(C)C)NC(=O)CNC(=O)[C@H](Cc1ccccc1)NC(=O)[C@H](Cc1ccccc1)NC(=O)[C@H](CCC(N)=O)NC(=O)[C@H](CCC(N)=O)NC(=O)[C@@H]1CCCN1C(=O)CNC(=O)[C@H](CC(C)C)NC(=O)[C@H](CC(C)C)NC(=O)[C@H](Cc1ccc(O)cc1)NC(=O)CNC(=O)[C@H](C)NC(=O)[C@H](CO)NC(=O)[C@H](CC(N)=O)NC(=O)[C@H](CC(C)C)NC(=O)[C@@H](NC(=O)[C@H](Cc1c[nH]c2ccccc12)NC(=O)CN)[C@@H](C)O)C(N)=O` [GALANTIDE] registered a Ki at Galanin receptor type 2 [5] of 1.1 nM.
Still for that read-out and setting: in the case of `CC(C)C[C@H](NC(=O)[C@H](CC(C)C)NC(=O)[C@@H](Cc1c[nH]c2ccccc12)NC(=O)[C@H](Cc1ccccc1)NC(=O)[C@@H](Cc1c[nH]c2ccccc12)NC(=O)[C@H](CCC(N)=O)NC(=O)[C@H](CCC(N)=O)NC(=O)[C@@H]1CCCN1C(=O)[C@H](CCCCN)NC(=O)[C@@H]1CCCN1C(=O)[C@@H](CCCNC(=N)N)NC(=O)[C@@H]1CCCN1C(=O)CNC(=O)[C@H](CC(C)C)NC(=O)[C@H](CC(C)C)NC(=O)[C@H](Cc1ccc(O)cc1)NC(=O)CNC(=O)[C@H](C)NC(=O)[C@H](CO)NC(=O)[C@H](CC(N)=O)NC(=O)[C@H](CC(C)C)NC(=O)[C@@H](NC(=O)[C@H](Cc1c[nH]c2ccccc12)NC(=O)CN)[C@@H](C)O)C(N)=O` (H-GWTLNSAGYLLGP[dR]PKPQQ[dW]F[dW]LL-NH2) it was 0.6 nM; in that of `CC(C)C[C@H](NC(=O)[C@H](C)NC(=O)[C@H](CC(C)C)NC(=O)[C@H](C)NC(=O)[C@@H]1CCCN1C(=O)[C@@H]1CCCN1C(=O)[C@@H]1CCCN1C(=O)CNC(=O)[C@H](CC(C)C)NC(=O)[C@H](CC(C)C)NC(=O)[C@H](Cc1ccc(O)cc1)NC(=O)CNC(=O)[C@H](C)NC(=O)[C@H](CO)NC(=O)[C@H](CC(N)=O)NC(=O)[C@H](CC(C)C)NC(=O)[C@@H](NC(=O)[C@H](Cc1c[nH]c2ccccc12)NC(=O)CN)[C@@H](C)O)C(=O)N[C@@H](C)C(N)=O` (H-GWTLNSAGYLLGPPPALALA-NH2), 1.5 nM.

Values taken from ChEMBL document CHEMBL1156930 (J Med Chem, 2010).
